The RNAGym collection of RNA variant scans (doi:10.1038/s41586-018-0170-7)

B1: tRNA (parent)
chain: GUUCCGUUGGCGUAAUGGUAACGCGUCUCCCUCCUAAGGAGAAGACUGCGGGUUCGAGUCCCGUACGGAACG

Variants of: B1
Test: yeast fitness, log relative to wild type (ln ratio); higher = fitter; tRNA-Arg(CCU), competitive growth, 37 C, 1 M NaCl
Summary of the method: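 BY4742 cells without the chromosomal tRNA-Arg(CCU) gene carried a combinatorial variant library on a HIS3 centromeric plasmid, from two independent transformations. After 4 generations in SC-HIS at 30 °C, pools spent ~6.5 generations (~26.5 h) in SC-HIS 1M NaCl at 37 °C, giving three outputs per input, and 125 bp paired-end Illumina reads counted the variants. Fitness is the natural log of each genotype's generations over the wild type's, with generations taken as OD-scaled log2 output/input frequency weighted by inverse variance across replicates.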

Row | Variant | yeast fitness (ln)
1 | ACUCCAUUGGCGUAAUGGUAACGCGUCUCCCUCCUAAGGAGAAGACUGCGGGUUCGAGUCCCGUACGGAGCG [G1A U2C G6A A70G] | -0.0946
2 | ACUCCAUUGGCGUAAUGGUAACGCGUCUCCCUCCUAAGGAGAAGACUGCGGGUUCGAGUCCCGUACGGAUCG [G1A U2C G6A A70U] | -0.0459
3 | ACUCCGUUGGCGUAAUGGUAACGCGUCUCCCUCCUAAGGAGAAGACUGCGGGUUCGAGUCCCGUAAGGAUUG [G1A U2C C66A A70U C71U] | -0.0883
4 | ACUCCAUUGGCGUAAUGGUAACGCGUUUCCCUCCUAAGGAGACGAUUGCGGGUUCGAGUCCCGUACGGAGUG [G1A U2C G6A C27U A43C C46U A70G C71U] | -0.149
5 | ACUCCAUUGGCGUAAUGGUAACGCGUCUCCCUCCUAAGGAGACGAUUGCGGGUUCGAGUCCCGUAUGGAAUG [G1A U2C G6A A43C C46U C66U C71U] | -0.246
6 | ACUCCAUUGGCGUAAUGGUAACGCGUUUCCCUCCUAAGGAGACGAUUGCGGGUUCGAGUCCCGUAUGGGUUG [G1A U2C G6A C27U A43C C46U C66U A69G A70U C71U] | -0.555
7 | ACUCCAUUGGCGUAAUGGUAACGCGUUUCCCUCCUAAGGAGACGAUUGCGGGUUCGAGUCCCGUACGGGUUG [G1A U2C G6A C27U A43C C46U A69G A70U C71U] | -0.408
8 | ACUCCAUUGGCGUAAUGGUAACGCGUUUCCCUCCUAAGGAGACGAUUGCGGGUUCGAGUCCCGUACGGAUUG [G1A U2C G6A C27U A43C C46U A70U C71U] | -0.153
9 | ACUCCGUUGGCGUAAUGGUAACGCGUCUCCCUCCUAAGGAGAAGACUGCGGGUUCGAGUCCCGUAUGGGGUG [G1A U2C C66U A69G A70G C71U] | -0.055
10 | ACUCCGUUGGCGUAAUGGUAACGCGUCUCCCUCCUAAGGAGAAGAUUGCGGGUUCGAGUCCCGUACGGAAUG [G1A U2C C46U C71U] | -0.0165
11 | ACUCCAUUGGCGUAAUGGUAACGCGUCUCCCUCCUAAGGAGACGAUUGCGGGUUCGAGUCCCGUACGGAACG [G1A U2C G6A A43C C46U] | 0.0217
12 | ACUCCGUUGGCGUAAUGGUAACGCGUCUCCCUCCUAAGGAGAAGAUUGCGGGUUCGAGUCCCGUAUGGAAUG [G1A U2C C46U C66U C71U] | -0.119
13 | ACUCCAUUGGCGUAAUGGUAACGCGUCUCCCUCCUAAGGAGACGAUUGCGGGUUCGAGUCCCGUACGGAGUG [G1A U2C G6A A43C C46U A70G C71U] | -0.354
14 | ACUCCAUUGGCGUAAUGGUAACGCGUCUCCCUCCUAAGGAGAAGACUGCGGGUUCGAGUCCCGUACGGAGUG [G1A U2C G6A A70G C71U] | -0.0357
15 | ACUCCGUUGGCGUAAUGGUAACGCGUCUCCCUCCUAAGGAGAAGACUGCGGGUUCGAGUCCCGUAAGGAGUG [G1A U2C C66A A70G C71U] | -0.208
16 | ACUCCAUUGGCGUAAUGGUAACGCGUUUCCCUCCUAAGGAGACGACUGCGGGUUCGAGUCCCGUAUGGAGUG [G1A U2C G6A C27U A43C C66U A70G C71U] | -0.0683
17 | ACUCCAUUGGCGUAAUGGUAACGCGUCUCCCUCCUAAGGAGACGACUGCGGGUUCGAGUCCCGUACGGAUUG [G1A U2C G6A A43C A70U C71U] | -0.088
18 | ACUCCAUUGGCGUAAUGGUAACGCGUUUCCCUCCUAAGGAGACGAUUGCGGGUUCGAGUCCCGUAUGGAAUG [G1A U2C G6A C27U A43C C46U C66U C71U] | -0.128
19 | ACUCCAUUGGCGUAAUGGUAACGCGUCUCCCUCCUAAGGAGACGAUUGCGGGUUCGAGUCCCGUAUGGAGCG [G1A U2C G6A A43C C46U C66U A70G] | -0.0356

Row | Variant | yeast fitness (ln)
20 | ACUCCAUUGGCGUAAUGGUAACGCGUCUCCCUCCUAAGGAGACGAUUGCGGGUUCGAGUCCCGUAUGGAUCG [G1A U2C G6A A43C C46U C66U A70U] | -0.0467
21 | ACUCCAUUGGCGUAAUGGUAACGCGUUUCCCUCCUAAGGAGACGACUGCGGGUUCGAGUCCCGUACGGAUUG [G1A U2C G6A C27U A43C A70U C71U] | -0.186
22 | ACUCCAUUGGCGUAAUGGUAACGCGUCUCCCUCCUAAGGAGAAGACUGCGGGUUCGAGUCCCGUACGGGUUG [G1A U2C G6A A69G A70U C71U] | -0.281
23 | ACUCCAUUGGCGUAAUGGUAACGCGUUUCCCUCCUAAGGAGACGAUUGCGGGUUCGAGUCCCGUAUGGGGUG [G1A U2C G6A C27U A43C C46U C66U A69G A70G C71U] | -0.0617
24 | ACUCCAUUGGCGUAAUGGUAACGCGUUUCCCUCCUAAGGAGACGAUUGCGGGUUCGAGUCCCGUAUGGAGUG [G1A U2C G6A C27U A43C C46U C66U A70G C71U] | -0.0245
25 | ACUCCAUUGGCGUAAUGGUAACGCGUCUCCCUCCUAAGGAGACGAUUGCGGGUUCGAGUCCCGUACGGAUUG [G1A U2C G6A A43C C46U A70U C71U] | -0.0375
26 | ACUCCAUUGGCGUAAUGGUAACGCGUUUCCCUCCUAAGGAGACGAUUGCGGGUUCGAGUCCCGUACGGGGUG [G1A U2C G6A C27U A43C C46U A69G A70G C71U] | -0.0929
27 | ACUCCAUUGGCGUAAUGGUAACGCGUUUCCCUCCUAAGGAGACGAUUGCGGGUUCGAGUCCCGUAUGGAUUG [G1A U2C G6A C27U A43C C46U C66U A70U C71U] | -0.252
28 | ACUCCAUUGGCGUAAUGGUAACGCGUCUCCCUCCUAAGGAGACGACUGCGGGUUCGAGUCCCGUACGGAGUG [G1A U2C G6A A43C A70G C71U] | -0.13
29 | ACUCCAUUGGCGUAAUGGUAACGCGUCUCCCUCCUAAGGAGACGACUGCGGGUUCGAGUCCCGUAUGGAUUG [G1A U2C G6A A43C C66U A70U C71U] | -0.301
30 | ACUCCGUUGGCGUAAUGGUAACGCGUCUCCCUCCUAAGGAGAAGAUUGCGGGUUCGAGUCCCGUAUGGAUUG [G1A U2C C46U C66U A70U C71U] | -0.175
31 | ACUCCAUUGGCGUAAUGGUAACGCGUUUCCCUCCUAAGGAGACGACUGCGGGUUCGAGUCCCGUAUGGGGUG [G1A U2C G6A C27U A43C C66U A69G A70G C71U] | -0.255
32 | ACUCCAUUGGCGUAAUGGUAACGCGUCUCCCUCCUAAGGAGACGACUGCGGGUUCGAGUCCCGUACGGAACG [G1A U2C G6A A43C] | -0.0264
33 | ACUCCAUUGGCGUAAUGGUAACGCGUCUCCCUCCUAAGGAGACGAUUGCGGGUUCGAGUCCCGUACGGGGUG [G1A U2C G6A A43C C46U A69G A70G C71U] | -0.119
34 | ACUCCAUUGGCGUAAUGGUAACGCGUUUCCCUCCUAAGGAGACGAUUGCGGGUUCGAGUCCCGUACGGAACG [G1A U2C G6A C27U A43C C46U] | -0.0401
35 | ACUCCGUUGGCGUAAUGGUAACGCGUCUCCCUCCUAAGGAGAAGACUGCGGGUUCGAGUCCCGUAUGGAGUG [G1A U2C C66U A70G C71U] | 0.00307
36 | ACUCCAUUGGCGUAAUGGUAACGCGUUUCCCUCCUAAGGAGACGAUUGCGGGUUCGAGUCCCGUACGGGGCG [G1A U2C G6A C27U A43C C46U A69G A70G] | -0.225
37 | ACUCCAUUGGCGUAAUGGUAACGCGUUUCCCUCCUAAGGAGACGAUUGCGGGUUCGAGUCCCGUACGGGUCG [G1A U2C G6A C27U A43C C46U A69G A70U] | -0.132
